From publication PMC5069309 (Clinical Pharmacokinetics, 2016)
Like-named read-outs stand apart in the source and are kept apart here.

Key:
[1] = format: in vivo; settings: human, plasma, sc
Procedure, shortened: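 Type 1 diabetic subjects dosed sc once daily for 4 weeks, from 0.6 mg/day rising 0.6 mg weekly to 0.6, 1.2 or 1.8 mg. Plasma taken pre-dose and 2–60 h after the final steady-state dose; sandwich ELISA with N- and C-terminal monoclonals, LLOQ 30 pmol/L. Non-compartmental: trapezoidal AUC, observed Cmax/tmax, CL/F = dose/AUC0–24 h, Vz/F = (CL/F)/λz.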

[2] = cited from earlier work

Vd/F [1]: 27.4 L | Vd/F ([1]; 0.6 mg): 27 L | Vd/F ([1]; 1.2 mg): 26 L | Vd/F ([1]; 1.8 mg): 29.3 L
Compound: CCCCCCCCCCCCCCCC(=O)N[C@@H](CCC(=O)NCCCC[C@H](NC(=O)[C@H](C)NC(=O)[C@H](C)NC(=O)[C@H](CCC(N)=O)NC(=O)CNC(=O)[C@H](CCC(=O)O)NC(=O)[C@H](CC(C)C)NC(=O)[C@H](Cc1ccc(O)cc1)NC(=O)[C@H](CO)NC(=O)[C@H](CO)NC(=O)[C@@H](NC(=O)[C@H](CC(=O)O)NC(=O)[C@H](CO)NC(=O)[C@@H](NC(=O)[C@H](Cc1ccccc1)NC(=O)[C@@H](NC(=O)CNC(=O)[C@H](CCC(=O)O)NC(=O)[C@H](C)NC(=O)[C@@H](N)Cc1cnc[nH]1)[C@@H](C)O)[C@@H](C)O)C(C)C)C(=O)N[C@@H](CCC(=O)O)C(=O)N[C@@H](Cc1ccccc1)C(=O)N[C@H](C(=O)N[C@@H](C)C(=O)N[C@@H](Cc1c[nH]c2ccccc12)C(=O)N[C@@H](CC(C)C)C(=O)N[C@H](C(=O)N[C@@H](CCCNC(=N)N)C(=O)NCC(=O)N[C@@H](CCCNC(=N)N)C(=O)NCC(=O)O)C(C)C)[C@@H](C)CC)C(=O)O [Liraglutide, liraglutide]
V z/F ([2]; healthy volunteers and subjects with T2D, previous studies): 11 to 17 L | CL/F ([2]; studies with healthy volunteers and subjects with T2D): 1.2 L/h
